According to publication PMC4411251 (The Journal of General Physiology, 2015):
“Also recorded” adds a separate entry of the source.

Assays:
TRPV1-R721A [1] = target: T1, TRPV1-R721A (Rattus norvegicus, UniProt O35433, R721A); assay type: cell-based; details: Hill fit of dose–response, native lipids
TRPV1-WT [2] = target: T2, TRPV1-WT (Rattus norvegicus, UniProt O35433); assay type: cell-based; details: Hill fit of dose–response, native lipids
TRPV1-R721A [3] = target: T1, TRPV1-R721A; assay type: cell-based; details: for Hill slope nH, phosphoinositide activation of TRPV1-R721A: Hill fit of dose–response, 1 µM capsaicin
Outline: (§1)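 Rat TRPV1 (WT or R721A) transiently expressed in F-11 cells and used 12–48 h post-transfection. […] Bath was 130 mM NaCl, 10 mM HEPES, 0.2 mM EDTA, pH 7.4, with steps from 0 mV to ±100 mV. Vehicle-subtracted currents were Hill-fitted per patch, normalized to Imax, and pooled (mean, SEM).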

TRPV1-WT [4] = target: T2, TRPV1-WT; assay type: cell-based; details: Hill fit of dose–response, 1 µM capsaicin
Outline: as §1

TRPV1 = details: ref Collins and Gordon, 2013; cited from earlier work
[5] = R721A mutation compared with WT

T2 sequence (O35433 whole entry): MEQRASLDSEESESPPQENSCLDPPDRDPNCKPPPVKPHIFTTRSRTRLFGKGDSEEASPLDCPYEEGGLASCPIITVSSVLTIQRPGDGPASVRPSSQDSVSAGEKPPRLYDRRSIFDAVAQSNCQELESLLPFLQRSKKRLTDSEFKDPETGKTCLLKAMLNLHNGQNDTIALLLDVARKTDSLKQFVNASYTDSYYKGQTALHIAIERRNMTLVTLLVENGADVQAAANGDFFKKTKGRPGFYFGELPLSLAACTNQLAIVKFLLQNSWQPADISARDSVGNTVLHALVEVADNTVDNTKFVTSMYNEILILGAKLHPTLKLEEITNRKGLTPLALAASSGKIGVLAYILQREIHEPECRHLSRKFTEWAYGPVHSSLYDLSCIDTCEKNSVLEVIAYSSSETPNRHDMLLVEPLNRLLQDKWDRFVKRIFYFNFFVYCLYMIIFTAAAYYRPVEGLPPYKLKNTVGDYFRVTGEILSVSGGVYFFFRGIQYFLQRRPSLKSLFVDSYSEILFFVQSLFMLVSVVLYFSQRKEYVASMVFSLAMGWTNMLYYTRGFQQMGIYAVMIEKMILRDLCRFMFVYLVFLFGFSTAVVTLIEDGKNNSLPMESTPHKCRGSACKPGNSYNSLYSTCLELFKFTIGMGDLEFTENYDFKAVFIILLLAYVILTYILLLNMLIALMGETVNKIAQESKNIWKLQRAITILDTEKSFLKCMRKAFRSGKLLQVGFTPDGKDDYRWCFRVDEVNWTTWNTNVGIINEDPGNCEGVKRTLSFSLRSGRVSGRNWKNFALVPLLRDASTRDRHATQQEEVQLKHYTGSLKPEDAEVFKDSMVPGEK
T1 sequence (O35433 whole entry R721A): as the sequence (O35433 whole entry) above, with R721A counted along it

| SMILES | Hill slope nH, capsaicin activation of TRPV1-R721A (TRPV1-R721A [1]) | Hill slope nH, capsaicin activation of TRPV1-WT (TRPV1-WT [2]) | Hill slope nH, phosphoinositide activation of TRPV1-R721A (TRPV1-R721A [3]) | decrease in the EC50 for activation produced by the R721A mutation (in words) (TRPV1-R721A [3]; [5]) | decrease in the EC50 value, TRPV1-R721A versus TRPV1-WT (TRPV1-R721A [3]; [5]) [fold] | Hill slope nH, phosphoinositide activation of TRPV1-WT (TRPV1-WT [4]) | K1/2 of activating effects on TRPV1 in the plasma membrane (TRPV1) [mol %] | increase in the EC50 value, TRPV1-R721A versus TRPV1-WT (TRPV1-R721A [3]; [5]) [fold] |
| --- | --- | --- | --- | --- | --- | --- | --- | --- |
| COc1cc(CNC(=O)CCCC/C=C/C(C)C)ccc1O [capsaicin] | 1 | 1 | – | – | – | – | – | – |
| CCCCCCCC(=O)OC[C@H](COP(=O)(O)O[C@H]1[C@H](O)[C@@H](O)[C@H](OP(=O)(O)O)[C@@H](O)[C@H]1O)OC(=O)CCCCCCC [diC8-PI(4)P] | – | – | 2 | more than two orders of magnitude; also recorded: over two orders of magnitude | 150 | 2 | – | – |
| CCCCCCCC(=O)OC[C@H](COP(=O)(O)O[C@@H]1[C@H](O)[C@H](O)[C@@H](OP(=O)(O)O)[C@H](OP(=O)(O)O)[C@H]1O)OC(=O)CCCCCCC [diC8-PI(4,5)P2, phosphoinositide 4,5-bisphosphate] | – | – | 2 | – | – | 2 | ~0.03 | 1.3 |
